In ChEMBL document CHEMBL1255334:
The source made the active and inactive calls. No cut-off for these calls is given here.

Columns and labels:
Assay type in all cases: functional, organism-based
[1] = system: Mycobacterium tuberculosis; test: Antibacterial activity against Mycobacterium tuberculosis containing pncA gene with C deletion at nt 99 assessed as at 100 mg/liter
In short: (§1)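 Clinical M. tuberculosis isolates first grown on Löwenstein-Jensen medium 3 to 4 weeks at 37°C. Radiometric BACTEC 460 test in acidified PZA test medium. Inoculum: ~McFarland 1 suspension grown in 12B medium until growth index (GI) >300. Paired vials per strain: drug-free control and PZA 100 mg/liter. Read when control GI reached 200. Resistant if PZA-vial GI >11% of control GI, susceptible if <9%.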

[2] = system: Mycobacterium tuberculosis; test: (§2) Antibacterial activity against Mycobacterium tuberculosis containing wild type PZase assessed as at 100 mg/liter; in short: as §1
[3] = system: Mycobacterium tuberculosis; test: as §2; in short: as §1; remark: listed apart in the source

Structure (SMILES): NC(=O)c1cnccn1
- Activity [1]: inactive
- Activity [2]: inactive
- Activity [3]: Active
